Measurements: ChEMBL document CHEMBL4715780, “Biological evaluation of tetracationic compounds based on two 1,4-diazabicyclo[2.2.2]octane moieties connected by different linkers” (Bioorg Med Chem, 2016)
≈ marks a conversion by molar mass, not a printed value.

How the values were obtained:
[1] = Selectivity index, ratio of CC50 for MDCK cells to EC50 for Influenza A virus (A/Puerto Rico/8/34 (H1N1)) infected in MDCK cells; assay type: toxicity, cell-based; details: dog, read-out: Ratio CC50/EC50
How it was run: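 Ratio of CC₅₀ to EC₅₀, both in MDCK cells, with cytotoxicity run in parallel with the antiviral assay. EC₅₀ is the concentration halving virus production (0.3 log₁₀ EID₅₀ titre drop). It was obtained after 1 h compound pre-incubation, infection, 48 h at 37 °C, and hemagglutination read-out with 1% chicken erythrocytes.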

[2] = system: Proteus vulgaris; assay: Antibacterial activity against Proteus vulgaris ATCC 6380 assessed as concentration required to inhibit visible growth by CLSI protocol based serial microdilution method; assay type: functional
[3] = system: Citrobacter freundii; assay: Antibacterial activity against Citrobacter freundii ATCC 8090 assessed as concentration required to inhibit visible growth by CLSI protocol based serial microdilution method; assay type: functional
[4] = system: Escherichia coli; assay: Antibacterial activity against Escherichia coli ATCC 25922 assessed as bacterial growth inhibition by CLSI protocol based serial microdilution method; assay type: functional
[5] = system: Staphylococcus aureus; assay: Antibacterial activity against […] Staphylococcus aureus ATCC 25923 assessed as concentration required to inhibit visible growth by CLSI protocol based serial microdilution method; assay type: functional
[6] = system: Escherichia coli; assay: Antibacterial activity against Escherichia coli ATCC 25922 assessed as concentration required to inhibit visible growth by CLSI protocol based serial microdilution method; assay type: functional
[7] = system: Enterococcus faecalis; assay: Antibacterial activity against Enterococcus faecalis ATCC 51299 assessed as bacterial growth inhibition by CLSI protocol based serial microdilution method; assay type: functional
[8] = system: Citrobacter freundii; assay: Antibacterial activity against Citrobacter freundii ATCC 8090 assessed as bacterial growth inhibition by CLSI protocol based serial microdilution method; assay type: functional
[9] = system: Pseudomonas aeruginosa; assay: Antibacterial activity against Pseudomonas aeruginosa ATCC 9027 assessed as concentration required to inhibit visible growth by CLSI protocol based serial microdilution method; assay type: functional
[10] = system: Pseudomonas aeruginosa; assay: Antibacterial activity against Pseudomonas aeruginosa ATCC 9027 assessed as bacterial growth inhibition by CLSI protocol based serial microdilution method; assay type: functional
[11] = system: Candida albicans; assay: Antifungal activity against Candida albicans CEMTC 34 assessed as fungal growth inhibition by CLSI protocol based serial microdilution method; assay type: functional
How it was run: (§1)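 Candida albicans grown in Sabouraud dextrose broth with two-fold serial compound dilutions from water stocks; final inoculum about 5 × 10⁵ CFU/mL. Incubated at 37 °C with orbital shaking (580 rpm). MIC is the lowest concentration preventing growth, by absorbance at 595 nm. MFC is the lowest concentration with no visible growth. Duplicates in two separate experiments.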

[12] = system: Influenza A virus; assay: Antiviral activity against Influenza A virus (A/Puerto Rico/8/34 (H1N1) infected in MDCK cells assessed as decrease in viral titer preincubated for 1 hr followed by viral infection and cultivated for 48 hrs followed by supernatant transferred to chicken erythrocyte for 1 hr followed by measuring ability to cause positive hemagglutination; assay type: functional, organism-based; details: A/Puerto Rico/8/1934(H1N1)
How it was run: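 MDCK monolayers in MEM were pre-incubated with compound for 1 h at 37 °C, then infected with 10-fold virus dilutions (10⁻¹–10⁻⁶) and held 48 h at 37 °C, 5% CO₂. Supernatant was mixed with an equal volume of 1% chicken erythrocytes, 60 min at room temperature. Titre was taken from the highest dilution giving full agglutination (log₁₀ EID₅₀). Triplicate per concentration.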

[13] = Cytotoxicity against MDCK cells assessed as cell death incubated for 48 hrs by MTT assay; assay type: cell-based, Canis lupus familiaris; details: dog
[14] = system: Enterococcus faecalis; assay: Antibacterial activity against Enterococcus faecalis ATCC 51299 assessed as concentration required to inhibit visible growth by CLSI protocol based serial microdilution method; assay type: functional
[15] = system: Staphylococcus aureus; assay: Antibacterial activity against […] Staphylococcus aureus ATCC 25923 assessed as bacterial growth inhibition by CLSI protocol based serial microdilution method; assay type: functional
[16] = system: Candida albicans; assay: Antifungal activity against Candida albicans CEMTC 34 assessed as concentration required to inhibit visible growth by CLSI protocol based serial microdilution method; assay type: functional; how it was run: as §1
[17] = system: Salmonella typhimurium; assay: Antibacterial activity against Salmonella enterica ATCC 14028 assessed as concentration required to inhibit visible growth by CLSI protocol based serial microdilution method; assay type: functional, Salmonella enterica subsp. enterica serovar Typhimurium
[18] = system: Salmonella typhimurium; assay: Antibacterial activity against Salmonella enterica ATCC 14028 assessed as bacterial growth inhibition by CLSI protocol based serial microdilution method; assay type: functional, Salmonella enterica subsp. enterica serovar Typhimurium
[19] = system: Proteus vulgaris; assay: Antibacterial activity against Proteus vulgaris ATCC 6380 assessed as bacterial growth inhibition by CLSI protocol based serial microdilution method; assay type: functional
[20] = Selectivity index, ratio of CC50 for HEK293T cells assessed as reduction in cell viability measured after 24 hrs by MTT assay to MIC for Salmonella enterica ATCC 14028 assessed as bacterial growth inhibition by CLSI protocol based serial microdilution method; assay type: toxicity; details: human, read-out: Selectivity Index
[21] = Cytotoxicity against human MCF7 cells assessed as reduction in cell viability measured after 24 hrs by MTT assay; assay type: cell-based
How it was run: (§2)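 HEK293T or MCF-7 cells in IMDM with 10% FBS, seeded at 20,000 per well and grown overnight. Compounds at […] in fresh medium for 24 h at 37 °C, 5% CO₂. MTT then added for 4 h, precipitate dissolved overnight in SDS-HCl, absorbance read at 570 nm. Viability expressed relative to untreated cells, giving CC₅₀. Duplicate wells, at least two independent repeats.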

[22] = Selectivity index, ratio of CC50 for HEK293T cells assessed as reduction in cell viability measured after 24 hrs by MTT assay to MIC for Citrobacter freundii ATCC 8090 assessed as bacterial growth inhibition by CLSI protocol based serial microdilution method; assay type: toxicity; details: human, read-out: Selectivity Index
[23] = Selectivity index, ratio of CC50 for HEK293T cells assessed as reduction in cell viability measured after 24 hrs by MTT assay to MIC for Enterococcus faecalis ATCC 51299 assessed as bacterial growth inhibition by CLSI protocol based serial microdilution method; assay type: toxicity; details: human, read-out: Selectivity Index
[24] = Selectivity index, ratio of CC50 for HEK293T cells assessed as reduction in cell viability measured after 24 hrs by MTT assay to MIC for Candida albicans CEMTC 34 assessed as bacterial growth inhibition by CLSI protocol based serial microdilution method; assay type: toxicity; details: human, read-out: Selectivity Index
How it was run: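 SI = CC₅₀ (HEK293T) / MIC. HEK293T cells were seeded at 20,000/well overnight, then exposed to 10–250 µg/mL in IMDM with 10% FBS for 24 h. MTT was added for 4 h, solubilised with SDS-HCl, and read at 570 nm; duplicates, ≥2 independent runs. MIC came from two-fold dilutions in Sabouraud dextrose broth at ~5 × 10⁵ CFU/mL, 37 °C with shaking, read at 595 nm, in duplicate.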

[25] = Selectivity index, ratio of CC50 for HEK293T cells assessed as reduction in cell viability measured after 24 hrs by MTT assay to MIC for Staphylococcus aureus ATCC 25923 assessed as bacterial growth inhibition by CLSI protocol based serial microdilution method; assay type: toxicity; details: human, read-out: Selectivity Index
[26] = Cytotoxicity against HEK293T cells assessed as reduction in cell viability measured after 24 hrs by MTT assay; assay type: cell-based, HEK-293T; details: human; how it was run: as §2
[27] = Selectivity index, ratio of CC50 for HEK293T cells assessed as reduction in cell viability measured after 24 hrs by MTT assay to MIC for Pseudomonas aeruginosa ATCC 9027 assessed as bacterial growth inhibition by CLSI protocol based serial microdilution method; assay type: toxicity; details: human, read-out: Selectivity Index
[28] = Selectivity index, ratio of CC50 for HEK293T cells assessed as reduction in cell viability measured after 24 hrs by MTT assay to MIC for Proteus vulgaris ATCC 6380 assessed as bacterial growth inhibition by CLSI protocol based serial microdilution method; assay type: toxicity; details: human, read-out: Selectivity Index
[29] = Selectivity index, ratio of CC50 for HEK293T cells assessed as reduction in cell viability measured after 24 hrs by MTT assay to MIC for Escherichia coli ATCC 25922 assessed as bacterial growth inhibition by CLSI protocol based serial microdilution method; assay type: toxicity; details: human, read-out: Selectivity Index

SMILES | selectivity ratio [1] | MBC [2] [mg/L] | MBC [3] [mg/L] | MIC [4] [mg/L] | MBC [5] [mg/L] | MBC [6] [mg/L] | MIC [7] [mg/L] | MIC [8] [mg/L] | MBC [9] [mg/L] | MIC [10] [mg/L] | MIC [11] [mg/L] | EC50 [12] [mg/L] | CC50 at 48 h [13] [mg/L] | MBC [14] [mg/L] | MIC [15] [mg/L] | MFC [16] [mg/L] | MBC [17] [mg/L] | MIC [18] [mg/L] | MIC [19] [mg/L] | CC50 at 24 h [21] [mg/L] | further results
C#CCOCCCCCN(CC[N+]12CC[N+](CCCCCCCCCCCC)(CC1)CC2)CC[N+]12CC[N+](CCCCCCCCCCCC)(CC1)CC2.[Cl-].[Cl-].[Cl-].[Cl-] | 1 | > 100 | 3.1 | 3.1 | 3.1 | 3.1 | 1.6 | 3.1 | 12.5 | 6.3 | 25 | 10 | 14.9 | 3.1 | 1.6 | 25 | 3.1 | 3.1 | 100 | – | –
CCCCCCCCCCCC[N+]12CC[N+](Cc3cccc(-c4ccccc4C[N+]45CC[N+](CCCCCCCCCCCC)(CC4)CC5)c3)(CC1)CC2 | – | 100 | 1.6 | 1.6 | 1.2 | 3.1 | 0.8 | 1.6 | 6.3 | 3.1 | 1.6 | – | – | 1.6 | 0.6 | 6.3 | 3.1 | 1.6 | 50 | – | –
CCCCCCCCCCCC[N+]12CC[N+](Cc3cccc(C[N+]45CC[N+](CCCCCCCCCCCC)(CC4)CC5)c3)(CC1)CC2 | 6 | 25 | 3.1 | 1.6 | 1.6 | 3.1 | 1.6 | 1.6 | 3.1 | 1.6 | 12.5 | 1.3 | 8.4 | 1.6 | 0.6 | 12.5 | 3.1 | 1.6 | 25 | 17 | selectivity ratio at 24 h [20]: 10; selectivity ratio at 24 h [22]: 10; selectivity ratio at 24 h [23]: 10; selectivity ratio at 24 h [24]: 1; selectivity ratio at 24 h [25]: 27; CC50 at 24 h [26]: 16 mg/L; selectivity ratio at 24 h [27]: 10; selectivity ratio at 24 h [28]: < 1; selectivity ratio at 24 h [29]: 10
CCOC(=O)C1=C[C@@H](OC(CC)CC)[C@H](NC(C)=O)[C@@H](N)C1 [OSELTAMIVIR] | 1000 | – | – | – | – | – | – | – | – | – | – | 0.3 (≈ 0.96 µM) | 300 (≈ 960 µM) | – | – | – | – | – | – | – | –
CCCCCCCCCCCC[N+]12CC[N+](CCCCCCCC[N+]34CC[N+](CCCCCCCCCCCC)(CC3)CC4)(CC1)CC2 | 2 | > 100 | 6.3 | 1.6 | 1.6 | 3.1 | 1.6 | 3.1 | 6.3 | 3.1 | 6.3 | 2.2 | 4.5 | 1.6 | 0.6 | 12.5 | 6.3 | 3.1 | 100 | – | –
O=C(O)c1cn(C2CC2)c2cc(N3CCNCC3)c(F)cc2c1=O [CIPROFLOXACIN] | – | – | – | – | – | – | – | – | – | – | – | – | – | – | – | – | – | – | – | 60 (≈ 181 µM) | CC50 at 24 h [26]: > 60 mg/L
CCCCCCCCCCCC[N+]12CC[N+](Cc3nnn(CCCCC(=O)OC)c3C[N+]34CC[N+](CCCCCCCCCCCC)(CC3)CC4)(CC1)CC2.[Cl-].[Cl-].[Cl-].[Cl-] | < 2 | > 100 | 3.1 | 3.1 | 3.1 | 3.1 | 1.6 | 1.6 | 12.5 | 6.3 | 6.3 | > 11 | 20.6 | 3.1 | 1.6 | 12.5 | 3.1 | 3.1 | 100 | – | –
CCCCCCCCCCCC[N+]12CC[N+](Cc3nnn(CCCCCN=[N+]=[N-])c3C[N+]34CC[N+](CCCCCCCCCCCC)(CC3)CC4)(CC1)CC2.[Cl-].[Cl-].[Cl-].[Cl-] | 3 | > 100 | 3.1 | 1.6 | 3.1 | 3.1 | 1.6 | 1.6 | 6.3 | 3.1 | 12.5 | 4.2 | 12.9 | 1.6 | 1.6 | 12.5 | 3.1 | 1.6 | 50 | – | –
Clc1ccccc1C(c1ccccc1)(c1ccccc1)n1ccnc1 [CLOTRIMAZOLE] | – | – | – | – | – | – | – | – | – | – | 400 (≈ 1160 µM) | – | – | – | – | 400 (≈ 1160 µM) | – | – | – | 5 (≈ 14.5 µM) | selectivity ratio at 24 h [24]: < 1; CC50 at 24 h [26]: 7 mg/L (≈ 20.3 µM)
CCCCCCCCCCCC[N+]12CC[N+](CCNCC[N+]34CC[N+](CCCCCCCCCCCC)(CC3)CC4)(CC1)CC2.[Cl-].[Cl-].[Cl-].[Cl-] | 4 | 50 | 3.1 | 16 | 12 | 3.1 | 0.8 | 3.1 | 6.3 | 1.6 | 12.5 | 2.2 | 7.7 | 1.6 | 0.6 | 12.5 | 3.1 | 1.6 | 50 | – | –
